Reference: ChEMBL document CHEMBL1932969, “Acyl derivatives of boswellic acids as inhibitors of NF-κB and STATs” (Bioorg Med Chem Lett, 2012)

Experiments:
Format in all cases: functional
DU-145 = experiment: Anticancer activity against human DU145 cells assessed as growth inhibition at 50 uM after 48 hrs by SRB assay; details: DU-145, 48 h, read-out: GI
Procedure, shortened: (§1)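 Cells exposed to test compounds at 50 µM for 48 h. Read-out is percent growth inhibition, with SEM given. 5-Fluorouracil and adriamycin serve as reference agents.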

HEp-2 = experiment: Anticancer activity against human Hep2 cells assessed as growth inhibition at 50 uM after 48 hrs by SRB assay; details: HEp-2, 48 h, read-out: GI; procedure, shortened: as §1
PC-3 = experiment: Anticancer activity against human PC3 cells assessed as growth inhibition at 50 uM after 48 hrs by SRB assay; details: PC-3, 48 h, read-out: GI; procedure, shortened: as §1
HT-29 = experiment: Anticancer activity against human HT-29 cells assessed as growth inhibition at 50 uM after 48 hrs by SRB assay; details: HT-29, 48 h, read-out: GI; procedure, shortened: as §1
COLO 205 = experiment: Anticancer activity against human COLO205 cells assessed as growth inhibition at 50 uM after 48 hrs by SRB assay; details: COLO 205, 48 h, read-out: GI; procedure, shortened: as §1
SW-620 = experiment: Anticancer activity against human SW620 cells assessed as growth inhibition at 50 uM after 48 hrs by SRB assay; details: SW-620, 48 h, read-out: GI; procedure, shortened: as §1

Row | Compound | inhibition of growth at 50 µM (DU-145) [%] | inhibition of growth at 50 µM (HEp-2) [%] | inhibition of growth at 50 µM (PC-3) [%] | inhibition of growth at 50 µM (HT-29) [%] | inhibition of growth at 50 µM (COLO 205) [%] | inhibition of growth at 50 µM (SW-620) [%]
1 | CCCC(=O)O[C@H]1CC[C@@]2(C)[C@@H](CC[C@]3(C)[C@@H]2C(=O)C=C2[C@@H]4[C@@H](C)[C@H](C)CC[C@]4(C)CC[C@]23C)[C@@]1(C)C(=O)O | 92 | 66 | 94 | 62 | 91 | 79
2 | C[C@H]1[C@H](C)CC[C@]2(C)CC[C@]3(C)C(=CC[C@@H]4[C@@]5(C)CC[C@H](OC(=O)CCC(=O)O)[C@](C)(C(=O)O)[C@@H]5CC[C@]43C)[C@H]12 | 48 | 11 | 35 | 13 | 19 | 5
3 | C[C@H]1[C@H](C)CC[C@]2(C)CC[C@]3(C)C(=CC[C@@H]4[C@@]5(C)CC[C@@H](OC(=O)CCC(=O)O)[C@](C)(C(=O)O)[C@@H]5CC[C@]43C)[C@H]12 | 93 | 55 | 90 | 72 | 88 | 67
4 | COC(=O)[C@@]1(C)C(=O)CC[C@]2(C)[C@H]3C(=O)C=C4[C@@H]5[C@@H](C)[C@H](C)CC[C@]5(C)CC[C@@]4(C)[C@]3(C)CC[C@@H]12 | 23 | 10 | 3 | 17 | 30 | 11
5 | C[C@H]1[C@H](C)CC[C@]2(C)CC[C@]3(C)C(=CC(=O)[C@@H]4[C@@]5(C)CC[C@@H](OC=O)[C@](C)(C(=O)O)[C@@H]5CC[C@]43C)[C@H]12 | 83 | 54 | 95 | 63 | 73 | 69
6 | CCC(=O)O[C@H]1CC[C@@]2(C)[C@@H](CC[C@]3(C)[C@@H]2C(=O)C=C2[C@@H]4[C@@H](C)[C@H](C)CC[C@]4(C)CC[C@]23C)[C@@]1(C)C(=O)O | 89 | 63 | 96 | 64 | 83 | 72
7 | CC(=O)O[C@@H]1CC[C@@]2(C)[C@@H](CC[C@]3(C)[C@@H]2C(=O)C=C2[C@@H]4[C@@H](C)[C@H](C)CC[C@]4(C)CC[C@]23C)[C@@]1(C)C(=O)O [AKBA] | 85 | 59 | 76 | 88 | 85 | 88
8 | COC(=O)[C@@]1(C)[C@H](O)CC[C@@]2(C)[C@H]1CC[C@]1(C)[C@@H]2C(=O)C=C2[C@@H]3[C@@H](C)[C@H](C)CC[C@]3(C)CC[C@]21C | 65 | 50 | 87 | 67 | 70 | 67
9 | C[C@H]1[C@H](C)CC[C@]2(C)CC[C@]3(C)C(=CC(=O)[C@@H]4[C@@]5(C)CC[C@@H](O)[C@](C)(C(=O)O)[C@@H]5CC[C@]43C)[C@H]12 [11-KETO BOSWELLIC ACID] | 95 | 35 | 100 | 39 | 52 | 28
10 | CC(=O)O[C@@H]1CC[C@@]2(C)[C@@H](CC[C@]3(C)[C@@H]2CC=C2[C@@H]4[C@@H](C)[C@H](C)CC[C@]4(C)CC[C@]23C)[C@@]1(C)C(=O)O | 3 | 85 | 44 | 93 | 91 | 93
11 | COC(=O)[C@]1(C)[C@@H]2CC[C@]3(C)[C@H](CC=C4[C@@H]5[C@@H](C)[C@H](C)CC[C@]5(C)CC[C@]43C)[C@@]2(C)CC[C@@H]1O | 3 | 0 | 7 | 5 | 22 | 9
12 | CCCC(=O)O[C@H]1CC[C@@]2(C)[C@@H](CC[C@]3(C)[C@@H]2CC=C2[C@@H]4[C@@H](C)[C@H](C)CC[C@]4(C)CC[C@]23C)[C@@]1(C)C(=O)O | 89 | 63 | 83 | 57 | 67 | 79
